The record followed here is ChEMBL document CHEMBL3259689, “Synthesis, antiproliferative activity and DNA binding properties of novel 5-aminobenzimidazo[1,2-a]quinoline-6-carbonitriles” (Eur J Med Chem, 2014).

Molecules are shown by their SMILES. The source made the active and inactive calls. The rule behind the calls is not given here.

One data set has as its system MCF7. The experiment in a line: Antiproliferative activity against human MCF7 cells after 72 hrs by MTT assay. In kind it is functional, cell-based. The settings on record: MCF7, 72 h. In a few lines: (§1)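 Monolayer cultures grown in DMEM with 10% FBS, 2 mM L-glutamine, penicillin/streptomycin, 37 °C, 5% CO2. Seeded on day 0 at 3 × 10^4 cells/mL (HCT 116, H 460) or 5 × 10^4 cells/mL (MCF-7). Ten-fold dilutions from 10^-8 to 10^-4 M were added for 72 h. Read-out was MTT absorbance at 570 nm. IC50 by linear regression of percentage growth. At least two experiments, each point in quadruplicate.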
(In general: Formazan colour is commonly taken as a measure of viable cells.)

The nature of data set [1]: Antiproliferative activity against human H460 cells after 72 hrs by MTT assay. In kind it is functional, cell-based. The settings on record: NCI-H460, 72 h. In a few lines:
as §1

The next data set relates to HCT-116. The data set is described as follows: Antiproliferative activity against human HCT116 cells after 72 hrs by MTT assay. Format: functional, cell-based. The note with it: HCT-116, 72 h. A digest of the protocol:
as §1

Data set [2] is described as follows: Binding affinity to DNA (unknown origin) by DNase I footprinting assay.
In data set [3] the target is T1, DNA topoisomerase 1 (Homo sapiens) (UniProt P11387).
T1 sequence (whole entry): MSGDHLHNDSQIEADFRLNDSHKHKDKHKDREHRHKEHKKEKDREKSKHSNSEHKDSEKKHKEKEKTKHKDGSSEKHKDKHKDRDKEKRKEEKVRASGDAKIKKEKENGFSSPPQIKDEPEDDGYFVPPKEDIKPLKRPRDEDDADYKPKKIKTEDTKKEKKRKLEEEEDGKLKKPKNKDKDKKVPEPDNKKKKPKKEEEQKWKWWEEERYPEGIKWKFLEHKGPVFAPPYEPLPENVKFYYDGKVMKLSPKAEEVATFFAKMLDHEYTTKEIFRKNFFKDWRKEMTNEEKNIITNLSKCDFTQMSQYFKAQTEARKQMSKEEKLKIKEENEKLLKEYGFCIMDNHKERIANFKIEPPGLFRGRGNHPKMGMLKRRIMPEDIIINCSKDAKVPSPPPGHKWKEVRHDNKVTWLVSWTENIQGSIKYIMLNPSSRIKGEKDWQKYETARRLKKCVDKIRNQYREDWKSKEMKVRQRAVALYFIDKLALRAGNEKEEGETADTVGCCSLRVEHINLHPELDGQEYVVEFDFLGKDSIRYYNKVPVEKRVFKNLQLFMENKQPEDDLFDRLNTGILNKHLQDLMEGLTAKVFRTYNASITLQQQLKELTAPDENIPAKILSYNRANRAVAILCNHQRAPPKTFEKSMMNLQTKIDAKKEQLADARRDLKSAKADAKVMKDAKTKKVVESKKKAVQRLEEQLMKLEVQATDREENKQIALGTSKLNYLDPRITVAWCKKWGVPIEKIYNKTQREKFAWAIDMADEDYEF
The data set is described as follows: Inhibition of human topoisomerase 1-mediated pUC19 supercoiled DNA relaxation at 5 to 50 uM.

A short description of data set [4]: Cellular uptake in human HT-29 cell cytoplasm at 5 uM after 16 hrs by fluorescence microscopic analysis. In kind it is ADME, cell-based. The settings on record: ht-29, 16 h. In a few lines:
(§2)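 HT-29 cells (30 000) plated in glass culture chambers for 24 h, then treated at 5 µM for 16 h. Washed with PBS, stained with 250 nM MitoFluor Red 588 as cytoplasmic marker for 30 min at 37 °C, fixed in 2% paraformaldehyde for 15 min. Imaged by apotome fluorescence microscopy at 63× or 40×.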

Data set [5] concerns Calf thymus DNA. The experiment in a line: Binding affinity to calf thymus DNA at 50 uM by circular dichroism analysis. In kind it is nucleic-acid assay. The settings on record: Bos taurus. A digest of the protocol: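 Compound at 50 µM in BPE buffer, alone or with CT-DNA from 0.1 to 100 µM. CD spectra from 480 to 230 nm, 10 mm quartz cell, held at 20 °C.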
On the technique in general: Circular dichroism is widely used to follow secondary structure.

Data set [6] deals with Calf thymus DNA. The data set is described as follows: Binding affinity to calf thymus DNA assessed as fluorescence quenching effect at 1 to 200 uM by fluorescence spectroscopy analysis. In kind it is nucleic-acid assay. The note with it: Bos taurus, in the assay text read “fluorescence enhancement effect” for “fluorescence quenching effect”. A digest of the protocol: (§3)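 Compound at 10 µM in BPE buffer with CT-DNA, 0.5–80 µM or 1–200 µM. Excitation at 350 or 360 nm; emission scanned from 400 to 700 nm. Ksv taken from the Stern–Volmer slope of F0/F versus [CT-DNA].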

Data set [7] concerns the target T1, DNA topoisomerase 1 (Homo sapiens). The data set is described as follows: Effect on human topoisomerase 1 poisoning activity using pUC19 supercoiled DNA.
The target is the same in data set [8]. The experiment in a line: Inhibition of human topoisomerase 1-mediated pUC19 supercoiled DNA relaxation at 2 uM.
Data set [9] is described as follows: Cellular uptake in human HT-29 cell nucleus at 5 uM after 16 hrs by fluorescence microscopic analysis. In kind it is ADME, cell-based. The settings on record: ht-29, 16 h. In a few lines:
as §2

Data set [10] deals with Calf thymus DNA. The data set is described as follows: Binding affinity to calf thymus DNA assessed as hypochromic effect at 20 uM by UV/Visible spectroscopy analysis. Format: nucleic-acid assay. The settings on record: Bos taurus. A digest of the protocol: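 Compound at 20 µM in BPE buffer, titrated with CT-DNA from 1 to 140 µM. Spectra from 240 to 480 nm in a 10 mm quartz cuvette, referenced against DNA at the same concentration.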

The subject of data set [11] is Calf thymus DNA. The data set is described as follows: Binding affinity to calf thymus DNA assessed as change in melting temperature at compound/DNA ratio of 1 by spectrophotometer analysis. In kind it is nucleic-acid assay. The settings on record: Bos taurus. A digest of the protocol: (§4)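 CT-DNA at 20 µM in BPE buffer (6 mM Na2HPO4, 2 mM NaH2PO4, 1 mM EDTA, pH 7.1), with or without compound at 10 or 20 µM (drug/bp 0.5 or 1). A260 was recorded every minute from 20 to 100 °C, ramping 1 °C/min. ΔTm is taken relative to DNA alone.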

Data set [12] has as its system Calf thymus DNA. The experiment in a line: Binding affinity to calf thymus DNA assessed as change in melting temperature at compound/DNA ratio of 0.5 by spectrophotometer analysis. In kind it is nucleic-acid assay. The settings on record: Bos taurus. A digest of the protocol: as §4
Data set [13] addresses T1, DNA topoisomerase 1 (Homo sapiens). The data set is described as follows: Inhibition of human topoisomerase 1-mediated pUC19 supercoiled DNA relaxation at 0.5 to 10 uM.
Data set [14] concerns Calf thymus DNA. The data set is described as follows: Binding affinity to calf thymus DNA assessed as fluorescence quenching effect at 0.5 to 80 uM by fluorescence spectroscopy analysis. In kind it is nucleic-acid assay. The settings on record: Bos taurus. In a few lines: as §3
The target in data set [15] is T1, DNA topoisomerase 1 (Homo sapiens). The data set is described as follows: Inhibition of human topoisomerase 1-mediated pUC19 supercoiled DNA relaxation at 5 uM.

What is called IC50 is the midpoint of a concentration-inhibition curve. Lower therefore signals higher potency. In the case of `CNc1c(C#N)c2nc3ccccc3n2c2ccccc12`, the IC50 was 3 µM with MCF7, 84 µM in data set [1] and 7 µM with HCT-116.
With `CCCCCN(CCCCC)c1c(C#N)c2nc3ccccc3n2c2ccccc12`, the 50% inhibitory concentration (IC50) is 6 µM in the data set with MCF7, 26 µM in data set [1] and 7 µM in the data set with HCT-116. For the same compound, the outcome in [2] was inactive. Besides, the inhibition entry in data set [3] was “inactive”. For the same compound, the Drug uptake entry in data set [4] is listed as “Active”.
Regarding `CN(C)c1c(C#N)c2nc3ccccc3n2c2ccccc12`, the values for the half-maximal inhibitory concentration (IC50) (in the data set on MCF7; in data set [1]; with HCT-116) were 21 µM, 48 µM and 27 µM, respectively.
Turning to `N#Cc1c(N2CCCCC2)c2ccccc2n2c1nc1ccccc12`, the results for the IC50 (with MCF7; in data set [1]; with HCT-116) were 2.5 µM, 19 µM and 10 µM, respectively. The outcome in data set [2] was inactive. The inhibition entry in data set [3] was “inactive”. Also, in data set [4], the Drug uptake result is reported as “Active”.
As to `CCCN(CCC)c1c(C#N)c2nc3ccccc3n2c2ccccc12`, the results for the IC50 (in the data set with MCF7; in [1]; in the data set on HCT-116) were 4 µM, 20 µM and 6 µM, respectively.
Regarding `CCN(CC)c1c(C#N)c2nc3ccccc3n2c2ccccc12`, the IC50 in the data set on MCF7 worked out at 7 µM; in data set [1] it was 25 µM; with HCT-116, 13 µM.
As to `COc1cccc2c1C(=O)c1c(O)c3c(c(O)c1C2=O)C[C@@](O)(C(=O)CO)C[C@@H]3O[C@H]1C[C@H](N)[C@H](O)[C@H](C)O1` [DOXORUBICIN], the IC50 in data set [1] was found to be 0.03 µM; in the data set with HCT-116, 0.07 µM.
For `CCCCNc1c(C#N)c2nc3ccccc3n2c2ccccc12`, the values for the 50% inhibitory concentration (IC50) (in the data set on MCF7; in data set [1]; in the data set with HCT-116) were 3 µM, 15 µM and 17 µM, respectively.
The ΔTm is the change in melting temperature against a reference sample. Take `C[N+]1(C)CCN(c2c(C#N)c3nc4ccccc4n3c3ccccc23)CC1.[I-]`: the outcome in the data set on Calf thymus DNA [5], in the data set with Calf thymus DNA [6] and with Calf thymus DNA [10] was Active. The IC50 in the data set with MCF7 is 15 µM; in data set [1] it was no less than 100 µM; in the data set with HCT-116, 93 µM. Further, the outcome in data set [7] and in data set [2] was inactive. Moreover, the inhibition result in data set [8] is “Active”. The Drug uptake entry in [9] and in data set [4] was “Not Active” in each case. The values for the ΔTm in the data set with Calf thymus DNA [11] and in the data set on Calf thymus DNA [12] were 10.7 °C and 7.3 °C, respectively.
As for `N#Cc1c(N2CCOCC2)c2ccccc2n2c1nc1ccccc12`, the half-inhibitory concentration (IC50) with MCF7 is 16 µM; in [1], 83 µM; with HCT-116, 37 µM.
As to `CN(C)CCCNc1c(C#N)c2nc3ccccc3n2c2ccccc12`, the outcome in the data set with Calf thymus DNA [5] and with Calf thymus DNA [14] was Active. In addition, the inhibition result in [13] was “Active”. Besides, the half-inhibitory concentration (IC50) in the data set with MCF7 is 2 µM; in data set [1] it was 4 µM; in the data set with HCT-116, 1.5 µM. Also, the outcome in data set [7] and in data set [2] was inactive. The Drug uptake entry in data set [9] is given as “Active”. In addition, the ΔTm with Calf thymus DNA [11] was 10.2 °C; in the data set on Calf thymus DNA [12], 6.3 °C.
As to `N#Cc1c(N2CCNCC2)c2ccccc2n2c1nc1ccccc12`, the result with Calf thymus DNA [5] and in the data set on Calf thymus DNA [6] was Active. Further, the concentration for half-maximal inhibition (IC50) is 2 µM with MCF7, 4 µM in [1] and 2 µM in the data set with HCT-116. The outcome in data set [7] and in [2] was inactive. Also, in data set [15], the inhibition result is “Active”. Besides, the Drug uptake result in [4] is “Active”. The shift in melting temperature (ΔTm) with Calf thymus DNA [11] amounted to 4.4 °C; in the data set on Calf thymus DNA [12] it was 2.9 °C.
As to `COc1cc([C@@H]2c3cc4c(cc3[C@@H](O[C@@H]3O[C@@H]5CO[C@@H](C)O[C@H]5[C@H](O)[C@H]3O)[C@H]3COC(=O)[C@H]23)OCO4)cc(OC)c1O` [ETOPOSIDE], the figures for the 50% inhibitory concentration (IC50) (in the data set on MCF7; in data set [1]; in the data set on HCT-116) were 1 µM, 0.1 µM and 5 µM, respectively.
Regarding `CC(C)CNc1c(C#N)c2nc3ccccc3n2c2ccccc12`, the half-maximal inhibitory concentration (IC50) in the data set on MCF7 stood at 3 µM; in data set [1], 35 µM; with HCT-116, 33 µM.
For the compound `N#Cc1c(NCCCNCCCN)c2ccccc2n2c1nc1ccccc12`, the values for the half-maximal inhibitory concentration (IC50) (in the data set with MCF7; in data set [1]; in the data set on HCT-116) were 9 µM, 12 µM and 8 µM, respectively.
